pIC50: −log10 of the molar value. In brackets after ≈: the same amount, converted by molar mass. Activity calls are given as the source filed them. The calls are words filed in the database; no cut-off is given here.
Columns and labels:
[1] = system: DU-145; test: Cytotoxicity against human DU145 cells assessed as reduction in cell viability up to 20 uM after 24 hrs by MTT assay; format: functional, cell-based
In short: (§1)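 Cells were grown as adherent monolayers at 37 °C in 5% CO2: SKOV3 in advanced DMEM, DU145 and MB231 in RPMI-1640 with glutamine and 10% FBS. They were seeded at 2000–7500 cells/well, treated on day 1 for 24 h with drug in DMSO (final DMSO <0.1%), then given MTT at 0.83 mg mL−1 final overnight. After SDS/HCl lysis, A570 was read as percent of drug-free control; five replicate wells.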

[2] = system: HEK293; test: Toxicity in HEK293 cells assessed as effect on total protein up to 200 uM after 10 mins; format: cell-based; conditions: human, hek293, 10 min
In short: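 HEK293-mock cells were exposed to 100 or 200 μM for 10 min, and total cellular protein was then measured.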

[3] = target: T1, Solute carrier family 22 member 6 (Homo sapiens, UniProt Q4U2R8); test: Inhibition of human OAT1 expressed in HEK293 cells assessed as 6-CF uptake after 5 mins by fluorescence assay; format: cell-based; conditions: for inhibition (INH): human, hek293, 5 min
T1 sequence (Q4U2R8 whole entry): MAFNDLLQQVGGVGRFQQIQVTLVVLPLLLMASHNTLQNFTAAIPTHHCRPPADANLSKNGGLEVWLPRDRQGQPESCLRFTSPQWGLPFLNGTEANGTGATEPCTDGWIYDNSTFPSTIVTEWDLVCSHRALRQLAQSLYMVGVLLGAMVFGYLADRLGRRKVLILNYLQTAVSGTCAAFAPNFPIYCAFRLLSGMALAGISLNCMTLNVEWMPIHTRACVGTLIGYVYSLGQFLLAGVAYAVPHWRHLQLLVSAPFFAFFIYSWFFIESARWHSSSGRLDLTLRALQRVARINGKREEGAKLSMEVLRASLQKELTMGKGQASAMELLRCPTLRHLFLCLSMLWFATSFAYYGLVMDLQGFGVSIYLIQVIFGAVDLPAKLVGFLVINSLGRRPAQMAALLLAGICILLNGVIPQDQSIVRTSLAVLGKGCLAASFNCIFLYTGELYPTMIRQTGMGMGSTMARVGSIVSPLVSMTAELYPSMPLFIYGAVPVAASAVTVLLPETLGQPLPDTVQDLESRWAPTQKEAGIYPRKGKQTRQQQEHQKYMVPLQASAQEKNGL
In short: (§2)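 Stably transfected HEK293 cells (human OAT1, OAT3, OCT1, OCT2, OATP1B3, OATP2B1) and mock cells were assayed 16 h after seeding in HEPES uptake buffer, pH 7.2, with fluorescent probe ± compound. Incubation was 5 min for OAT1/3 and OATPs, and 10 min for OCT1/2. Reference inhibitors were probenecid (OATs), quinine (OCTs) and rifampicin (OATPs). Uptake was stopped with ice-cold PBS and cells were lysed in Tris/Triton. Fluorescence was normalised to BCA protein; triplicates, repeated 2–3 times.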

[4] = Cytotoxicity against HEK293FT cells assessed as reduction in cell viability up to 20 uM; format: cell-based; conditions: human
[5] = target: T2, Solute carrier organic anion transporter family member 1B3 (Homo sapiens, UniProt Q9NPD5); test: Inhibition of human OATP1B3 expressed in HEK293 cells assessed as FMTX uptake after 5 mins by fluorescence assay; format: cell-based; conditions: for inhibition (INH): human, hek293, 5 min; in short: as §2
T2 sequence (Q9NPD5 whole entry): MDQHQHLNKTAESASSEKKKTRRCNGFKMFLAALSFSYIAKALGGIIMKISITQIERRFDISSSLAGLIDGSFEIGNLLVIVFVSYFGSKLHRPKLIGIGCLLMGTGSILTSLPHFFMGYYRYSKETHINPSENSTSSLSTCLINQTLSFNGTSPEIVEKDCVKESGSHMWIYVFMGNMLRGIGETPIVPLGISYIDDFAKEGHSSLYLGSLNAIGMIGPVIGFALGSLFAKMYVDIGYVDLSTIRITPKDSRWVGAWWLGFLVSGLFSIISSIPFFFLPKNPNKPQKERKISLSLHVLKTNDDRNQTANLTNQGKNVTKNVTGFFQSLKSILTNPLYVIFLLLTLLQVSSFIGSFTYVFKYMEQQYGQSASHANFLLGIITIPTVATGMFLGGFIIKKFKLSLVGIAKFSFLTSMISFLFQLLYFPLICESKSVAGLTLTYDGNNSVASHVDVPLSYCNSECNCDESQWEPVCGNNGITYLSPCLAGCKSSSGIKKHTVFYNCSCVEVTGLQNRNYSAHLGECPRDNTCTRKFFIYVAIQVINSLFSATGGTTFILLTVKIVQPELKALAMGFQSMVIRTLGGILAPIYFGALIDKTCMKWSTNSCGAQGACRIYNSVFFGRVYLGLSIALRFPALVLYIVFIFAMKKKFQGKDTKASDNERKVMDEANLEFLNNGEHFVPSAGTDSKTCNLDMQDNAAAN

[6] = system: MDA-MB-231; test: Cytotoxicity against human MDA-MB-231 cells assessed as reduction in cell viability up to 20 uM after 24 hrs by MTT assay; format: functional, cell-based; in short: as §1
[7] = Aqueous solubility of the compound after 1 hrs by HPLC-UV method; format: physicochemical; conditions: deionized water
In short: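 Shaken in tubes at 25 °C for 1 h, protected from light, then filtered through 0.2 μm filters; filtrate diluted in deionized water and quantified by reversed-phase HPLC-UV (C18 column, room temperature, methanol/water 70:30 v/v, 1.0 mL min−1).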

[8] = target: T3, Solute carrier family 22 member 1 (Homo sapiens, UniProt O15245); test: Substrate activity at human OCT1 expressed in HEK293 cells assessed as compound uptake by HPLC-UV method; format: ADME, cell-based
T3 sequence (O15245 whole entry): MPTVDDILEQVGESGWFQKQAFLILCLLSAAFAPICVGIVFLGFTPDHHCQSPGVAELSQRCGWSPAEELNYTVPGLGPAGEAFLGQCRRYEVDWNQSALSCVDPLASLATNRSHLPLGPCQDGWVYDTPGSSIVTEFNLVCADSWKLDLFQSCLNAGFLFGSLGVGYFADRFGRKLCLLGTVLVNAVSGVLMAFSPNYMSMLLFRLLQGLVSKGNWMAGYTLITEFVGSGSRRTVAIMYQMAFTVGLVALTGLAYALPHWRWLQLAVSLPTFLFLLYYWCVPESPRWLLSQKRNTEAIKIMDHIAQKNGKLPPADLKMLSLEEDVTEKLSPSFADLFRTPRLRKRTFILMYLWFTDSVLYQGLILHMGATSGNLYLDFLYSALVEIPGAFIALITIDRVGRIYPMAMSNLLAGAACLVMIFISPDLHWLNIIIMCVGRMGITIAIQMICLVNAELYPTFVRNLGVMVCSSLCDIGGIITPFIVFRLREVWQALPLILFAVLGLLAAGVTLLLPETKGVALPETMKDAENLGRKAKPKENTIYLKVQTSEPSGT

[9] = Toxicity in ip dosed DBA/2 mouse assessed as reduction in 15% body weight administered as daily dose for 3 days; format: organism-based; conditions: in vivo
In short: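 Adult male DBA/2 mice were dosed i.p. at 10 mL kg−1, with 5 per group. Controls (n = 8) received saline. MTD was the dose allowing 15% median body-weight loss with no toxic deaths or marked change in general signs within 3 days.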

What does the source list for `COc1ccc(/C=C\c2cc(OC)c(OC)c(OC)c2)cc1O` [COMBRETASTATIN A4]?
Activity [1]: Active; Activity [2]: Non-Toxic; pIC50 [3]: 4.38; inhibition (INH) [3]: Dose-dependent effect; Activity [4]: Toxic; pIC50 [5]: 3.71; inhibition (INH) [5]: Dose-dependent effect; Activity [6]: Active; solubility at 1 h [7]: 3 µg/mL (≈ 9.48 µM); Drug uptake [8]: Active; MTD at 72 h [9]: 25 mg/kg

Which results are given for `COc1ccc(/C=C\c2cc(OC)c(OC)c(OC)c2)cc1O[C@@H]1O[C@H](CO)[C@@H](O)[C@H](O)[C@H]1O`?
Activity [1]: Active; Activity [2]: Non-Toxic; pIC50 [3]: < 3.70; inhibition (INH) [3]: Dose-dependent effect; Activity [4]: Toxic; pIC50 [5]: < 3.70; inhibition (INH) [5]: Dose-dependent effect; Activity [6]: Active; solubility at 1 h [7]: 1830 µg/mL (≈ 3820 µM); Drug uptake [8]: Not Active; MTD at 72 h [9]: 400 mg/kg

Reference: ChEMBL document CHEMBL4257448, “Deciphering the origins of molecular toxicity of combretastatin A4 and its glycoconjugates: interactions with major drug transporters and their safety profiles in vitro and in vivo” (Medchemcomm, 2017)
